Converted amounts (≈) assume the structure as drawn.

Results on 30 compounds are retold here after ChEMBL document CHEMBL1153265, “Quinolines as a novel structural class of potent and selective PDE4 inhibitors: optimisation for oral administration” (Bioorg Med Chem Lett, 2009).

A short description of series [1]: Solubility of the compound. The class given is physicochemical.
Series [2] deals with 3',5'-cyclic-AMP phosphodiesterase 4B (Homo sapiens, UniProt Q07343). Briefly: Inhibition of human recombinant PDE4B by scintillation proximity assay.
For the next series, the system named is Blood. Briefly: Inhibition of LPS-induced TNFalpha production in human whole blood. The class given is functional, tissue-based.
Series [3] can be described thus: Clearance in Sprague-Dawley CD rat at 1 mg/kg, iv and 1 mg/kg, po. Format: ADME, organism-based. The settings on record: in vivo. Put shortly:
(§1)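 Male CD Sprague rats, each compound given intravenously and orally at 1 mg/kg. Pharmacokinetic parameters derived from both routes.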

The nature of series [4]: Oral bioavailability in Sprague-Dawley CD rat at 1 mg/kg. The following applies: in vivo. The class given is ADME, organism-based. Summed up:
as §1

A short description of series [5]: Half life in Sprague-Dawley CD rat at 1 mg/kg, iv and 1 mg/kg, po. The class given is ADME, organism-based. The following applies: in vivo. Put shortly: as §1
A short description of series [6]: AUC in Sprague-Dawley CD rat at 1 mg/kg, po. Also noted: dose 1 mg/kg, route oral. The following applies: plasma. The class given is ADME, organism-based. Put shortly: as §1
The nature of series [7]: Selectivity for human recombinant PDE4B over PDE2.
The nature of series [8]: Selectivity for human recombinant PDE4B over PDE7.
Series [9] is described as follows: Selectivity for human recombinant PDE4B over PDE6.
A short description of series [10]: Selectivity for human recombinant PDE4B over PDE1.
A short description of series [11]: Selectivity for human recombinant PDE4B over bovine aorta PDE3. Format: tissue-based. Put shortly: (§2)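 Catalytic activity of human recombinant PDE4B, PDE3 purified from bovine aorta and human recombinant PDE5 was measured by scintillation proximity assay in 96-well format. Selectivity compares inhibition of PDE4B with inhibition of the other enzyme.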
The species named for another series is Homo sapiens. Briefly: Selectivity for human recombinant PDE4B over human recombinant PDE5. Summed up: as §2

3',5'-cyclic-AMP phosphodiesterase 4B, sequence (Q07343 whole entry): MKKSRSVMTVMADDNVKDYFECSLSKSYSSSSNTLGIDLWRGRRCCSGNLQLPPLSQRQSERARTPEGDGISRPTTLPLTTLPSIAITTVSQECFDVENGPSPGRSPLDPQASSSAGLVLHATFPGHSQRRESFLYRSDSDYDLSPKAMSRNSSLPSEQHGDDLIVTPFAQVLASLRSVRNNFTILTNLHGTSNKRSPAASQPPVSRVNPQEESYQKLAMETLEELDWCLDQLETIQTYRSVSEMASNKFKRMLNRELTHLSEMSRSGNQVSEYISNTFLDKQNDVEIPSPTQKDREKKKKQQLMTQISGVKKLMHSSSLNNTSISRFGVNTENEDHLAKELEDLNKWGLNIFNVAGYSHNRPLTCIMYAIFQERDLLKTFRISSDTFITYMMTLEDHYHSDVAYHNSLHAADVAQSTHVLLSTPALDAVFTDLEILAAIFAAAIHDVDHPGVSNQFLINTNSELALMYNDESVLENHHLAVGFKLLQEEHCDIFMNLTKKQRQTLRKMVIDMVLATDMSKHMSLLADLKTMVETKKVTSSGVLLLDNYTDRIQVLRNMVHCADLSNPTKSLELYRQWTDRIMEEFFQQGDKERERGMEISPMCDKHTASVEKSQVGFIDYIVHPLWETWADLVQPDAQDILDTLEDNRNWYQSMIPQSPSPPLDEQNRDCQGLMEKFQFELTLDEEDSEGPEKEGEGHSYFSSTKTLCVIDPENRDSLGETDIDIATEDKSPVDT

Compound `CS(=O)(=O)c1ccc2ncc(C(N)=O)c(Nc3cccc(Cl)c3)c2c1` registered a solubility in series [1] of 2 µg/mL (≈ 5.32 µM). The 50% inhibitory concentration (IC50) in series [2] was 15.8 nM; with Blood, 251 nM.

On to `CS(=O)(=O)c1ccc2ncc(C(N)=O)c(Nc3cccc(C#N)c3)c2c1`, for which the concentration for half-maximal inhibition (IC50) in series [2] was 20 nM; in the series on Blood, 316 nM. The clearance in series [3] was found to be 16 mL/min/kg. This compound also showed a bioavailability in [4] of 23%. In series [5], this compound had a half-life of 0.9 h.

As to `CS(=O)(=O)c1ccc2ncc(C(N)=O)c(Nc3cccc4c3CCO4)c2c1`, the solubility in [1] stood at 43 µg/mL (≈ 112 µM). Moreover, the half-maximal inhibitory concentration (IC50) is 2.51 nM in series [2] and 25.1 nM in the series on Blood. The compound also yielded a clearance in [3] of 38 mL/min/kg. In addition, in [4], the bioavailability worked out at 38%. This compound also gave a half-life in series [5] of 1.7 h.

Turning to `COc1cc(Nc2c(C(N)=O)cnc3ccc(S(C)(=O)=O)cc23)ccc1F`, the concentration in solution in series [1] (solubility) came to 4 µg/mL (≈ 10.3 µM). Also, the results for the IC50 (in series [2]; with Blood) were 31.6 nM and 158 nM, respectively. This compound gave a clearance in series [3] of 21 mL/min/kg. The AUC in series [6] was found to be 530 ng·h/mL. Besides, the bioavailability in [4] worked out at 65%. The same compound had a half-life in series [5] of 1.9 h.

With `COc1cc(Nc2c(C(N)=O)cnc3c(C)cc(S(C)(=O)=O)cc23)ccc1F`, the concentration in solution in series [1] (solubility) came to 5 µg/mL (≈ 12.4 µM). Besides, the concentration for half-maximal inhibition (IC50) was 0.316 nM in [2] and 7.94 nM with Blood. In series [3], this compound registered a clearance of 16 mL/min/kg. Also, the fold change (FC) in series [7], in series [8], in series [9] and in [10] was above 100 in each case. The compound further yielded an exposure (AUC) in series [6] of 770 ng·h/mL. Moreover, the bioavailability in [4] was 82%. In [5], this compound showed a half-life of 1.6 h.

With `COc1cccc(Nc2c(C(N)=O)cnc3ccc(S(=O)(=O)c4ccccc4)cc23)c1`, the 50% inhibitory concentration (IC50) in [2] was 1.58 nM.

The compound `COc1cc(Nc2c(C(N)=O)cnc3c(F)cc(S(C)(=O)=O)cc23)ccc1F` gave an IC50 in the series with Blood of 15.8 nM.

For `CS(=O)(=O)c1ccc2ncc(C(N)=O)c(Nc3cccnc3)c2c1`, the results for the IC50 (in series [2]; in the series on Blood) were 100 nM and 2000 nM, respectively.

As for `Cc1cc(S(C)(=O)=O)cc2c(Nc3cccc(C#N)c3)c(C(N)=O)cnc12`, the concentration in solution in series [1] (solubility) came to 18 µg/mL (≈ 47.3 µM). Further, the clearance in series [3] was found to be 19 mL/min/kg. In addition, the fold change (FC) in series [7], in series [8], in series [9] and in series [10] was above 100 throughout. The same compound had a half-maximal inhibitory concentration (IC50) with Blood of 25.1 nM. In series [4], this compound gave a bioavailability of 27%. For the same compound, the half-life in series [5] is 2.3 h.

The compound `CCc1cc(S(C)(=O)=O)cc2c(Nc3ccc(F)c(OC)c3)c(C(N)=O)cnc12` had an IC50 in the series on Blood of 12.6 nM.

Take `COc1cccc(Nc2c(C#N)cnc3ccc(S(C)(=O)=O)cc23)c1`: the half-maximal inhibitory concentration (IC50) in series [2] is 501 nM.

For `CS(=O)(=O)c1ccc2ncc(C(N)=O)c(Nc3cccc(O)c3)c2c1`, the fold change (FC) (in series [11]; in the series filed under Homo sapiens) was above 300 each time. Further, the concentration in solution in series [1] (solubility) came to 30 µg/mL (≈ 83.9 µM). Moreover, the half-maximal inhibitory concentration (IC50) in series [2] is 100 nM.

In the case of `COc1cccc(Nc2cc(C(N)=O)nc3ccc(S(C)(=O)=O)cc23)c1`, the half-maximal inhibitory concentration (IC50) in [2] is 7940 nM.

Consider `CS(=O)(=O)c1ccc2ncc(C(N)=O)c(Sc3cccc(Cl)c3)c2c1`, for which the IC50 in series [2] was 20000 nM.

As to `CN(c1cccc(Cl)c1)c1c(C(N)=O)cnc2ccc(S(C)(=O)=O)cc12`, the 50% inhibitory concentration (IC50) in [2] was 1000 nM.

Consider `CS(=O)(=O)c1ccc2ncc(C(N)=O)c(Nc3cccc(CN)c3)c2c1`, for which the IC50 in series [2] was 79.4 nM; in the series on Blood, 1260 nM.

Take `COc1cc(Nc2c(C(N)=O)cnc3c(OC)cc(S(C)(=O)=O)cc23)ccc1F`: the 50% inhibitory concentration (IC50) in series [2] was 5.01 nM; with Blood, 251 nM. In [6], this compound displayed an AUC of 81 ng·h/mL.

Take `COc1cccc(Nc2c(C(N)=O)cnc3ccc(S(C)(=O)=O)cc23)c1`: the solubility in series [1] came out at 5 µg/mL (≈ 13.5 µM). Further, the clearance in series [3] was 10 mL/min/kg. Moreover, the bioavailability in [4] stood at 10%. The compound also had a half-life in series [5] of 1.1 h.

As to `COc1cccc(Nc2c(-c3nc(C)no3)cnc3ccc(S(C)(=O)=O)cc23)c1`, the IC50 in [2] was 15800 nM.

In the case of `O=C(Nc1c(Cl)cncc1Cl)c1ccc(OC(F)F)c(OCC2CC2)c1` [ROFLUMILAST], the fold change (FC) (in series [11]; in the series filed under Homo sapiens) was above 300 throughout. The half-maximal inhibitory concentration (IC50) in the series with Blood was 20 nM.

For `COc1cc(Nc2c(C(N)=O)cnc3c(Cl)cc(S(C)(=O)=O)cc23)ccc1F`, in series [6], the exposure (AUC) was 16 ng·h/mL. The compound further gave an IC50 in the series on Blood of 7.94 nM.

With `COc1cccc(Nc2c(CN)cnc3ccc(S(=O)(=O)c4ccccc4)cc23)c1`, the half-inhibitory concentration (IC50) in series [2] is 251 nM.

Consider `CS(=O)(=O)c1ccc2ncc(C(N)=O)c(Oc3cccc(Cl)c3)c2c1`, for which the half-maximal inhibitory concentration (IC50) in series [2] is 3160 nM.

On to `CS(=O)(=O)c1ccc2ncc(C(N)=O)c(NC3CCOCC3)c2c1`, for which the IC50 in series [2] is above 31600 nM.

In the case of `COc1cccc(Nc2c(C(=O)O)cnc3ccc(S(=O)(=O)c4ccccc4)cc23)c1`, the half-maximal inhibitory concentration (IC50) in series [2] was 12600 nM.

In the case of `CNC(=O)c1cnc2ccc(S(C)(=O)=O)cc2c1Nc1cccc(OC)c1`, the 50% inhibitory concentration (IC50) in series [2] is 3160 nM.

`CS(=O)(=O)c1ccc2ncc(C(N)=O)c(Nc3cccc(Cl)c3F)c2c1` gave a solubility in series [1] of 12 µg/mL (≈ 30.5 µM). The IC50 was 6.31 nM in series [2] and 251 nM in the series with Blood. This compound also displayed a clearance in series [3] of 13 mL/min/kg. The bioavailability in series [4] turned out to be 47%. In series [5], this compound showed a half-life of 2 h.

`CS(=O)(=O)c1ccc2ncc(C(N)=O)c(N)c2c1`: in series [2], the half-maximal inhibitory concentration (IC50) is above 31600 nM.

Turning to `COc1cccc(Nc2c(-c3nnc(C)o3)cnc3ccc(S(C)(=O)=O)cc23)c1`, the half-maximal inhibitory concentration (IC50) in series [2] is 20000 nM.

Turning to `CS(=O)(=O)c1ccc2ncc(C(N)=O)c(Nc3cccc(C(=O)O)c3)c2c1`, the IC50 in series [2] was 5010 nM.
